In ChEMBL document CHEMBL3227987, “A new nonsteroidal analgesic-antiinflammatory agent. Synthesis and activity of 4-ethoxy-2-methyl-5-morpholino-3(2H)-pyridazinone and related compounds” (J Med Chem, 1979):

Experiments:
Rattus norvegicus [1] = experiment: Antiinflammatory activity in Wistar rat assessed as inhibition of carrageenan-induced paw edema at 50 mg/kg, po pretreated for 30 mins followed by carrageenan challenge measured after 3 hrs relative to control; format: functional
Procedure, shortened: (§1)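 Male Wistar rats (120-150 g), six per group, dosed orally with compound suspended in 1% gum arabic; 30 min later 0.1 mL 1% carrageenan injected sc into hind paw plantar surface. Edema measured at 3 h; percent inhibition calculated against carrageenan-only animals.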

Mus musculus = experiment: Analgesic activity in sc dosed ddY mouse assessed as inhibition of acetic acid-induced abdominal stretching pretreated for 30 mins followed by acetic acid challenge measured for 5 to 20 mins; format: functional; conditions: Abdomen
Procedure, shortened: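 Compound suspended in 1% gum arabic, given sc to mice; 30 min later 0.6% acetic acid ip at 0.1 mL/10 g body weight. Mouse counted protected if no stretching from 5 to 20 min after acid; ED50 by Litchfield–Wilcoxon method.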

Rattus norvegicus [2] = experiment: Antiinflammatory activity in Wistar rat assessed as inhibition of carrageenan-induced paw edema at 100 mg/kg, po pretreated for 30 mins followed by carrageenan challenge measured after 3 hrs relative to control; format: functional; procedure, shortened: as §1
Rattus norvegicus [3] = experiment: Antiinflammatory activity in Wistar rat assessed as inhibition of carrageenan-induced paw edema at 25 mg/kg, po pretreated for 30 mins followed by carrageenan challenge measured after 3 hrs relative to control; format: functional; procedure, shortened: as §1
[4] = Acute toxicity in ip dosed ddY mouse measured after 72 hrs; format: organism-based; conditions: in vivo

Row | Structure (SMILES) | inhibition in vivo at 50 mg/kg (Rattus norvegicus [1]) | ED50 (Mus musculus) | inhibition in vivo at 100 mg/kg (Rattus norvegicus [2]) | inhibition in vivo at 25 mg/kg (Rattus norvegicus [3]) | LD50 at 72 h [4]
1 | C=CCOc1c(N2CCOCC2)cnn(C)c1=O | 5.2% | 90 mg/kg | 17.4% |  | 
2 | Cn1ncc(Cl)c(Cl)c1=O | -8.9% | > 100 mg/kg | 23.2% |  | 
3 | Cn1ncc(N2CCOCC2)c(Cl)c1=O | 32.2% | 35 mg/kg | 38.9% | 15.2% | 75 mg/kg
4 | Cn1ncc(N2CCOCC2)c(O)c1=O | 8.2% | > 100 mg/kg | 16.6% |  | 
5 | Cn1ncc(O)c(Cl)c1=O |  | > 100 mg/kg | -5.8% |  | 
6 | CCOc1c(NC)cnn(C)c1=O | 4.5% | 55 mg/kg | 31.1% | -1.1% | 400 mg/kg
7 | CCCNc1cnn(C)c(=O)c1OCC | 8% | 72 mg/kg | 38% | 2% | 
8 | CCOc1c(N(C)C)cnn(C)c1=O | 30.7% | 86 mg/kg | 49.5% | 27.5% | 305 mg/kg
9 | CCOc1c(N(CC)CC)cnn(C)c1=O | 1.7% | 70 mg/kg | 32.5% |  | 
10 | C=CCN(CC=C)c1cnn(C)c(=O)c1OCC | -5.2% | 82 mg/kg | 12.9% |  | 
11 | CCOc1c(N2CCSCC2)cnn(C)c1=O | 6.2% | > 100 mg/kg | 11.8% |  | 
12 | CCOc1c(N2CCCCC2)cnn(C)c1=O | -5.4% | 86 mg/kg | 14.1% |  | 
13 | CCOc1c(N2CCCC2)cnn(C)c1=O | -2.3% | > 100 mg/kg | 23% |  | 
14 | CCOc1c(N2CCN(C)CC2)cnn(C)c1=O | 10.2% | 82 mg/kg | 12.3% |  | 
15 | CCOc1c(Nc2ccccc2)cnn(C)c1=O |  | 36 mg/kg | 4.9% |  | 
16 | COc1c(N2CCOCC2)cnn(C)c1=O | 23.2% | 72 mg/kg | 43.4% | 11% | 600 mg/kg
17 | CCCOc1c(N2CCOCC2)cnn(C)c1=O | 32.4% | 23 mg/kg | 34.9% | 4.5% | 500 mg/kg
18 | CC(C)Oc1c(N2CCOCC2)cnn(C)c1=O |  | 86 mg/kg | 7.2% |  | 

Row | Structure (SMILES) | inhibition in vivo at 50 mg/kg (Rattus norvegicus [1]) | ED50 (Mus musculus) | inhibition in vivo at 100 mg/kg (Rattus norvegicus [2]) | inhibition in vivo at 25 mg/kg (Rattus norvegicus [3]) | LD50 at 72 h [4]
19 | CCCCOc1c(N2CCOCC2)cnn(C)c1=O | -2.8% | 41 mg/kg | 28.8% |  | 440 mg/kg
20 | CCCCCOc1c(N2CCOCC2)cnn(C)c1=O | 2.4% | 29 mg/kg | 20.7% |  | 420 mg/kg
21 | CCOc1c(N2CCOCC2)cnn(CC)c1=O | 25.4% | 95 mg/kg | 58.4% | 8.3% | 380 mg/kg
22 | CCCn1ncc(N2CCOCC2)c(OCC)c1=O | 3.5% | > 100 mg/kg | 32.4% |  | 
23 | CCOc1c(N2CCOCC2)cnn(C(C)C)c1=O | 2.1% | > 100 mg/kg | 22.2% |  | 
24 | CCCCn1ncc(N2CCOCC2)c(OCC)c1=O |  | > 100 mg/kg | 18.3% |  | 
25 | C/C=C/n1ncc(N2CCOCC2)c(OCC)c1=O |  | > 100 mg/kg | 3.1% |  | 
26 | C=CCn1ncc(N2CCOCC2)c(OCC)c1=O | 1.2% | 18 mg/kg | 23.5% |  | 550 mg/kg
27 | CCOc1c(N2CCOCC2)cn[nH]c1=O |  | > 100 mg/kg | 9.2% |  | 
28 | CCOc1ccnn(C)c1=O |  | > 100 mg/kg | -12.2% |  | 
29 | Cn1ncccc1=O |  | 65 mg/kg | 4.5% |  | 
30 | O=c1cccn[nH]1 |  | > 100 mg/kg | 6.3% |  | 
31 | Cn1ncc(N2CCOCC2)cc1=O |  | > 100 mg/kg | -5.6% |  | 
32 | Cc1c(N(C)C)c(=O)n(-c2ccccc2)n1C [AMINOPYRINE] | 25% | 46 mg/kg | 48.2% | 11% | 420 mg/kg
33 | CCOc1c(N2CCOCC2)cnn(C)c1=O [EMORFAZONE] | 38.8% | 41 mg/kg | 55% | 20.2% | 700 mg/kg
34 | CCCCC1C(=O)N(c2ccccc2)N(c2ccccc2)C1=O [PHENYLBUTAZONE] | 35% | > 100 mg/kg | 40.6% | 18% | 420 mg/kg
35 | c1ccnnc1 [PYRIDAZINE] |  | > 100 mg/kg | -2.4% |  | 
